pEC50, pIC50: −log10 of the molar value.
Tests used:
Tubulin = assay: (§1) Activation of tubulin (unknown origin) polymerization; type: protein-complex assay, Homo sapiens
In short: (§2)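 Purified brain tubulin (kit), final 3.0 mg/mL, in 80.0 mM PIPES sesquisodium pH 6.9, 2.0 mM MgCl2, 0.5 mM EGTA, 1 mM GTP, 10.2% glycerol; components prewarmed to 37 °C, reaction started by adding tubulin. A340 read each minute for 1 h. Single-point % stimulation used 10 μM compound; EC50 from 3.75, 7.5, 15, 30, 60 μM.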

Tubulin (Homo sapiens) [1] = target: T1, Tubulin (Homo sapiens) (UniProt P68371+Q9H4B7+P0DPH7+P68366+Q13509+Q71U36+P04350+Q3ZCM7+P07437+P68363+Q9BQE3+Q6PEY2+Q13885+Q9BVA1+Q9BUF5); assay: Activation of tubulin (unknown origin) polymerization at 10 uM; type: protein-complex assay; in short: as §2
A549 [2] = assay: Cytotoxicity against paclitaxel-resistant human A549 cells after 48 hrs by MTT assay; type: functional, cell-based; details: A549, 48 h
In short: (§3)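 Log-phase cells (40000–50000 cells/mL) grown in DMEM with 10% fetal calf serum (5% CO2, 37 °C) and exposed 48 h to five concentrations, 3–5 replicates. Read-out was MTT with absorbance at 570 nm; IC50 reported as mean ± SD of three independent experiments. Resistant A549 and HeLa sublines were made by stepwise paclitaxel selection; resistance index = IC50(resistant)/IC50(sensitive).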

K562 = assay: Cytotoxicity against human K562 cells after 48 hrs by MTT assay; type: functional, cell-based; in short: as §3
[3] = Cytotoxicity against human QGY cells after 48 hrs by MTT assay; type: functional, cell-based; in short: as §3
SW480 = assay: Cytotoxicity against human SW480 cells after 48 hrs by MTT assay; type: functional, cell-based; in short: as §3
A549 [4] = assay: Cytotoxicity against human A549 cells after 48 hrs by MTT assay; type: functional, cell-based; in short: as §3
Mus musculus = assay: Toxicity in human A549 cells xenografted BALB/c nude mouse assessed as change in body weight at 30 mg/kg, ig; type: organism-based; set-up: dose 30 mg/kg, route intragastric; details: in vivo, po
In short: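 Male BALB/c nude mice, 5 weeks old (18–20 g), implanted subcutaneously in the right armpit with A549 tumor fragments (3 mm3). On day 13, at 100–200 mm3, daily intragastric dosing began: 100 or 500 mg/kg test compound, or 30 mg/kg paclitaxel, in Tween-80 diluted with saline. Vehicle given ip. Tumor volume and body weight followed; n = 6; inhibition rate at day 16.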

HeLa = assay: Cytotoxicity against human HeLa cells after 48 hrs by MTT assay; type: functional, cell-based; in short: as §3
Tubulin (Homo sapiens) [5] = target: T1, Tubulin (Homo sapiens); assay: as §1; type: protein-complex assay; in short: as §2

Activity (Tubulin (Homo sapiens) [1]) [%]	Compound	pIC50 (K562; Homo sapiens, K562, 48 h)	pIC50 ([3]; Homo sapiens, QGY, 48 h)	pIC50 (SW480; Homo sapiens, SW480, 48 h)	pIC50 (A549 [4]; Homo sapiens, A549, 48 h)	pIC50 (HeLa; Homo sapiens, HeLa, 48 h)	further results
245	CC(=O)O[C@H]1C(=O)[C@@]2(C)[C@H]([C@H](OC(=O)c3ccccc3)[C@]3(O)C[C@H](OC(=O)[C@H](O)[C@@H](NC(=O)c4ccccc4)c4ccccc4)C(C)=C1C3(C)C)[C@]1(OC(C)=O)CO[C@@H]1C[C@@H]2O [PACLITAXEL]	7.80	7.95	7.92	8.09	–	pEC50 (Tubulin): 5.91; pIC50 (A549 [2]): 5.98; Activity (Mus musculus): Toxic
31.5	COc1cc([C@@H]2C[C@]2(CO)C(=O)Nc2ccccc2)cc(OC)c1OC	< 4.00	4.29	4.48	4.62	4.49	pEC50 (Tubulin): 4.84
–	CCOC(=O)C1(C(=O)NCCc2cccc(F)c2)CC1c1cc(OC)c(OC)c(OC)c1 (trans isomer)	–	–	–	–	–	pIC50 (K562; k562): < 4.00; pIC50 ([3]; qgy): < 4.00; pIC50 (SW480; sw480): 4.10; pIC50 (HeLa; hela): 4.24; pIC50 (A549 [4]; a549): 4.19
–	CCOC(=O)C1(C(=O)NCc2ccc(OC)cc2)CC1c1cc(OC)c(OC)c(OC)c1 (cis isomer)	< 4.00	< 4.00	< 4.00	< 4.00	< 4.00	–
–	CCOC(=O)C1(C(=O)NCc2ccc(C)cc2)CC1c1cc(OC)c(OC)c(OC)c1 (cis isomer)	< 4.00	–	–	4.73	4.48	pIC50 ([3]; qgy): < 4.00; pIC50 (SW480; sw480): 4.54
50	CCOC(=O)C1(C(=O)NCc2ccc(OC)cc2)CC1c1cc(OC)c(OC)c(OC)c1 (trans isomer)	–	–	–	–	–	–
–	CCOC(=O)C1(C(=O)Nc2ccccc2Cl)CC1c1cc(OC)c(OC)c(OC)c1 (stereo in doubt; trans)	–	–	–	–	–	pIC50 (K562; k562): 4.85; pIC50 ([3]; qgy): 4.31; pIC50 (SW480; sw480): 4.18; pIC50 (HeLa; hela): 4.12; pIC50 (A549 [4]; a549): 4.73
–	CCOC(=O)C1(C(=O)NCc2ccc(F)cc2)CC1c1cc(OC)c(OC)c(OC)c1 (stereo in doubt)	4.35	4.23	4.47	4.53	4.49	–
–	COc1cc([C@@H]2C[C@@]2(CO)C(=O)Nc2ccccc2Cl)cc(OC)c1OC	4.74	4.61	4.97	4.94	4.88	–
–	CCOC(=O)C1(C(=O)Nc2ccc(F)cc2)CC1c1cc(OC)c(OC)c(OC)c1 (trans isomer) [listing 1 of 2 here]	–	–	–	–	–	pIC50 (K562; k562): < 4.00; pIC50 ([3]; qgy): 4.44; pIC50 (SW480; sw480): 4.38; pIC50 (HeLa; hela): 4.43; pIC50 (A549 [4]; a549): 4.55
79.3	CCOC(=O)[C@]1(C(=O)NCc2ccc(C)cc2)C[C@H]1c1cc(OC)c(OC)c(OC)c1	< 4.00	4.49	4.44	4.88	4.55	Activity (Tubulin (Homo sapiens) [5]): Dose-dependent effect; pEC50 (Tubulin): 5.23
40.8	CCOC(=O)C1(C(=O)NCCc2ccc(F)cc2)CC1c1cc(OC)c(OC)c(OC)c1 (cis isomer)	–	–	–	–	–	–
7.9	CCOC(=O)C1(C(=O)Nc2ccc(F)cc2)CC1c1cc(OC)c(OC)c(OC)c1 (trans isomer) [listing 2 of 2 here]	–	–	–	–	–	–
28.6	CCOC(=O)[C@]1(C(=O)Nc2ccccc2Cl)C[C@H]1c1cc(OC)c(OC)c(OC)c1	4.68	4.55	4.59	4.87	4.37	pEC50 (Tubulin): 4.77
–	COc1cc([C@@H]2C[C@]2(CO)C(=O)NCc2ccc(C)cc2)cc(OC)c1OC	< 4.00	4.60	4.57	4.98	4.76	–
–	COc1cc([C@H]2C[C@]2(CO)C(=O)Nc2ccccc2)cc(OC)c1OC	< 4.00	< 4.00	< 4.00	< 4.00	< 4.00	–
–	CCOC(=O)C1(C(=O)NCCc2cccc(F)c2)CC1c1cc(OC)c(OC)c(OC)c1 (cis isomer)	4.12	–	–	4.28	–	pIC50 ([3]; qgy): 4.40; pIC50 (SW480; sw480): 4.45; pIC50 (HeLa; hela): 4.55
–	CCOC(=O)[C@@]1(C(=O)Nc2ccccc2Cl)C[C@@H]1c1cc(OC)c(OC)c(OC)c1	4.31	< 4.00	4.33	4.54	< 4.00	–
–	COc1cc([C@@H]2C[C@@]2(CO)C(=O)Nc2ccccc2)cc(OC)c1OC	< 4.00	4.44	4.11	4.36	4.06	–
–	CCOC(=O)[C@@]1(C(=O)Nc2ccccc2)C[C@@H]1c1cc(OC)c(OC)c(OC)c1	< 4.00	< 4.00	< 4.00	< 4.00	< 4.00	–

From ChEMBL document CHEMBL2311397, “Design and synthesis of cyclopropylamide analogues of combretastatin-A4 as novel microtubule-stabilizing agents” (J Med Chem, 2013)
